According to ChEMBL document CHEMBL3297654, “Synthesis, antimicrobial and cytotoxic activities, and structure-activity relationships of gypsogenin derivatives against human cancer cells” (Eur J Med Chem, 2014):
In brackets after ≈: the same amount, converted by molar mass. Activity calls are given as the source filed them. No cut-off for these calls is given here.

Key:
Staphylococcus aureus = assay: Antimicrobial activity against Staphylococcus aureus ATCC 25923 assessed as zone of inhibition at 30 uL for 24 hrs at 37 degC by disk diffusion test; format: functional, organism-based
Summary of the method: (§1)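 Compound (30 µL of a fresh 1000 µg/mL DMSO stock) goes into a 6 mm well cut in Mueller Hinton agar inoculated with 0.1 mL broth culture adjusted to 0.5 McFarland (about 1×10^8 cells/mL). Plates are incubated 24 h at 37 °C, then zone of inhibition diameter is measured in mm.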

Caco-2 [1] = assay: Induction of necrosis in human Caco2 cells at 20 uM after 48 hrs by Hoechst 33258/propidium iodide staining based phase contrast microscopic analysis; format: functional
Summary of the method: (§2)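 Cells in 48-well plates treated with 0.5, 10, 20 or 40 µM for 24 and 48 h. Values are read at 48 h, 20 µM for test agents and 0.5 µM for controls. Staining is Hoechst 33258/propidium iodide double staining with fluorescence microscopy. Blue nuclei are viable or early-to-mid apoptotic, and pink nuclei are late apoptotic or necrotic. Apoptosis and necrosis are scored from chromatin condensation as % of cells. Cells are grown at 37 °C in 5% CO2 in RPMI, DMEM or McCoy's 5A with 10–15% heat-inactivated FCS.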

Nakaseomyces glabratus = assay: Antimicrobial activity against Candida glabrata assessed as zone of inhibition at 30 uL for 24 hrs at 30 degC by disk diffusion test; format: functional, organism-based
Summary of the method: (§3)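 Agar well diffusion on Mueller Hinton agar seeded with 0.1 mL broth culture (18–24 h), adjusted to 0.5 McFarland (about 1×10^8 bacteria or 1×10^6 yeast cells/mL). A 6 mm well is filled with 30 µL of compound from a fresh 1000 µg/mL DMSO stock. Plates are held at 30 °C for 24 h and inhibition zone diameter is read in mm.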

Bacillus cereus [2] = assay: Antimicrobial activity against Bacillus cereus ATCC 11778 assessed as zone of inhibition at 30 uL for 24 hrs at 30 degC by disk diffusion test; format: functional; summary of the method: as §3
Bacillus subtilis [3] = assay: Antimicrobial activity against Bacillus subtilis ATCC 6633 for 24 hrs by microdillution method; format: functional; settings: ATCC 6633, 24 h
Summary of the method: (§4)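 Broth microdilution. Compound is dissolved in DMSO (2 mg/mL) and diluted in Mueller Hinton broth as two-fold serial dilutions from 256 to 0.125 µg/mL. Bacteria are pre-grown in nutrient broth at 30 °C, and the final inoculum is about 10^6 cfu/mL. Tests are incubated 37 °C for 24 h. MIC is the lowest concentration giving complete inhibition. Streptomycin is the positive control.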

MCF7 [4] = assay: Antiproliferative activity against human MCF7 cells after 24 and 72 hrs by MTT assay; format: functional, cell-based
Summary of the method: (§5)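 ATCC human cell lines are kept in RPMI, DMEM or McCoy's 5A with 10–15% heat-inactivated FCS at 37 °C and 5% CO2. They are seeded at 1×10^4–1×10^5 cells/mL in 48-well plates and exposed to 0.5, 10, 20 or 40 µM. Viability is read by MTT (590 nm) at 24 and 72 h. Growth is expressed relative to untreated cells and IC50 is fitted, in triplicate.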

HL-60 [5] = assay: Antiproliferative activity against human HL60 cells after 24 and 72 hrs by MTT assay; format: functional, cell-based; summary of the method: as §5
Bacillus cereus [6] = assay: Antimicrobial activity against Bacillus cereus ATCC 11778 for 24 hrs by microdillution method; format: functional; settings: ATCC 11778, 24 h; summary of the method: as §4
Klebsiella pneumoniae = assay: Antimicrobial activity against Klebsiella pneumoniae ATCC 13882 assessed as zone of inhibition at 30 uL for 24 hrs at 37 degC by disk diffusion test; format: functional, organism-based; summary of the method: as §1
Caco-2 [7] = assay: Induction of apoptosis in human Caco2 cells at 20 uM after 48 hrs by Hoechst 33258/propidium iodide staining based phase contrast microscopic analysis; format: functional; summary of the method: as §2
HT-29 [8] = assay: Induction of necrosis in human HT-29 cells at 20 uM after 48 hrs by Hoechst 33258/propidium iodide staining based phase contrast microscopic analysis; format: functional; summary of the method: as §2
[9] = Antiproliferative activity against human Saos2 cells after 24 and 72 hrs by MTT assay; format: functional, cell-based; settings: SAOS-2; summary of the method: as §5
Bacillus thuringiensis [10] = assay: Antimicrobial activity against Bacillus thuringiensis assessed as zone of inhibition at 30 uL for 24 hrs at 30 degC by disk diffusion test; format: functional; summary of the method: as §3
Caco-2 [11] = assay: Antiproliferative activity against human Caco2 cells after 24 and 72 hrs by MTT assay; format: functional, cell-based; summary of the method: as §5
Escherichia coli = assay: Antimicrobial activity against Escherichia coli ATCC 25922 assessed as zone of inhibition at 30 uL for 24 hrs at 37 degC by disk diffusion test; format: functional, organism-based; summary of the method: as §1
Bacillus thuringiensis [12] = assay: Antimicrobial activity against Bacillus thuringiensis for 24 hrs by microdillution method; format: functional; summary of the method: as §4
SAOS-2 [13] = assay: Induction of necrosis in human Saos2 cells at 20 uM after 48 hrs by Hoechst 33258/propidium iodide staining based […] microscopic analysis; format: functional; summary of the method: as §2
Cyberlindnera jadinii = assay: Antimicrobial activity against Candida utilis ATCC 9950 assessed as zone of inhibition at 30 uL for 24 hrs at 30 degC by disk diffusion test; format: functional, organism-based; summary of the method: as §3
SAOS-2 [14] = assay: Induction of apoptosis in human Saos2 cells at 20 uM after 48 hrs by Hoechst 33258/propidium iodide staining based phase contrast microscopic analysis; format: functional; summary of the method: as §2
[15] = system: Staphylococcus epidermidis; assay: Antimicrobial activity against Staphylococcus epidermidis ATCC 12228 assessed as zone of inhibition at 30 uL for 24 hrs at 37 degC by disk diffusion test; format: functional, organism-based; summary of the method: as §1
Proteus vulgaris = assay: Antimicrobial activity against Proteus vulgaris ATCC 33420 assessed as zone of inhibition at 30 uL for 24 hrs at 37 degC by disk diffusion test; format: functional, organism-based; summary of the method: as §1
Bacillus subtilis [16] = assay: Antimicrobial activity against Bacillus subtilis ATCC 6633 assessed as zone of inhibition at 30 uL for 24 hrs at 30 degC by disk diffusion test; format: functional; summary of the method: as §3
Candida tropicalis = assay: Antimicrobial activity against Candida tropicalis assessed as zone of inhibition at 30 uL for 24 hrs at 30 degC by disk diffusion test; format: functional, organism-based; summary of the method: as §3
MCF7 [17] = assay: Induction of necrosis in human MCF7 cells at 20 uM after 48 hrs by Hoechst 33258/propidium iodide staining based phase contrast microscopic analysis; format: functional; summary of the method: as §2
HeLa [18] = assay: Induction of apoptosis in human HeLa cells at 20 uM after 48 hrs by Hoechst 33258/propidium iodide staining based phase contrast microscopic analysis; format: functional; summary of the method: as §2
HeLa [19] = assay: Induction of necrosis in human HeLa cells at 20 uM after 48 hrs by Hoechst 33258/propidium iodide staining based phase contrast microscopic analysis; format: functional; summary of the method: as §2
Salmonella typhimurium = assay: Antimicrobial activity against Salmonella typhimurium ATCC 14028 assessed as zone of inhibition at 30 uL for 24 hrs at 37 degC by disk diffusion test; format: functional, organism-based; settings: Salmonella enterica subsp. enterica serovar Typhimurium; summary of the method: as §1
Micrococcus luteus = assay: Antimicrobial activity against Micrococcus luteus ATCC 9341 assessed as zone of inhibition at 30 uL for 24 hrs at 30 degC by disk diffusion test; format: functional, organism-based; summary of the method: as §3
HL-60 [20] = assay: Induction of apoptosis in human HL60 cells at 20 uM after 48 hrs by Hoechst 33258/propidium iodide staining based phase contrast microscopic analysis; format: functional; summary of the method: as §2
HeLa [21] = assay: Antiproliferative activity against human HeLa cells after 24 and 72 hrs by MTT assay; format: functional, cell-based; summary of the method: as §5
MCF7 [22] = assay: Induction of apoptosis in human MCF7 cells at 20 uM after 48 hrs by Hoechst 33258/propidium iodide staining based phase contrast microscopic analysis; format: functional; summary of the method: as §2
HT-29 [23] = assay: Induction of apoptosis in human HT-29 cells at 20 uM after 48 hrs by Hoechst 33258/propidium iodide staining based phase contrast microscopic analysis; format: functional; summary of the method: as §2
Candida albicans = assay: Antimicrobial activity against Candida albicans ATCC 10231 assessed as zone of inhibition at 30 uL for 24 hrs at 30 degC by disk diffusion test; format: functional, organism-based; summary of the method: as §3
Saccharomyces cerevisiae = assay: Antimicrobial activity against Saccharomyces cerevisiae ATCC 9763 assessed as zone of inhibition at 30 uL for 24 hrs at 30 degC by disk diffusion test; format: functional, organism-based; summary of the method: as §3
Enterococcus faecalis = assay: Antimicrobial activity against Enterococcus faecalis ATCC 29212 assessed as zone of inhibition at 30 uL for 24 hrs at 37 degC by disk diffusion test; format: functional, organism-based; summary of the method: as §1
Pseudomonas aeruginosa = assay: Antimicrobial activity against Pseudomonas aeruginosa ATCC 35032 assessed as zone of inhibition at 30 uL for 24 hrs at 37 degC by disk diffusion test; format: functional, organism-based; summary of the method: as §1
HL-60 [24] = assay: Induction of necrosis in human HL60 cells at 20 uM after 48 hrs by Hoechst 33258/propidium iodide staining based phase contrast microscopic analysis; format: functional; summary of the method: as §2
HT-29 [25] = assay: Antiproliferative activity against human HT-29 cells after 24 and 72 hrs by MTT assay; format: functional, cell-based; summary of the method: as §5

Row | MIC (Bacillus subtilis [3]) [µg/mL] | IC50 (MCF7 [4]) [µM] | IC50 (HL-60 [5]) [µM] | MIC (Bacillus cereus [6]) [µg/mL] | IC50 (Caco-2 [11]) [µM] | MIC (Bacillus thuringiensis [12]) [µg/mL] | Compound | diameter of the inhibition zone (DIZ) (Staphylococcus aureus) | Activity (Caco-2 [1]) [%] | diameter of the inhibition zone (DIZ) (Nakaseomyces glabratus) | diameter of the inhibition zone (DIZ) (Bacillus cereus [2]) [mm] | diameter of the inhibition zone (DIZ) (Klebsiella pneumoniae) | Activity (Caco-2 [7]) [%] | Activity (HT-29 [8]) [%] | IC50 [9] [µM] | diameter of the inhibition zone (DIZ) (Bacillus thuringiensis [10]) [mm] | diameter of the inhibition zone (DIZ) (Escherichia coli) | Activity (SAOS-2 [13]) [%] | diameter of the inhibition zone (DIZ) (Cyberlindnera jadinii) | Activity (SAOS-2 [14]) [%] | diameter of the inhibition zone (DIZ) [15] | also measured
1 | 64 (≈ 125 µM) | 20.5 | 10.8 | 128 (≈ 250 µM) | 17.4 | 128 (≈ 250 µM) | CC(=O)O[C@H]1CC[C@]2(C)[C@H]3CC=C4[C@@H]5CC(C)(C)CC[C@]5(C(=O)O)CC[C@@]4(C)[C@]3(C)CC[C@H]2[C@]1(C)C=O | inactive | 55 | inactive | 9 | inactive | 3 | 20 | 8.24 | 10 | inactive | 44 | inactive | 3 | inactive | diameter of the inhibition zone (DIZ) (Proteus vulgaris): inactive; diameter of the inhibition zone (DIZ) (Bacillus subtilis [16]): 11 mm; diameter of the inhibition zone (DIZ) (Candida tropicalis): inactive; Activity (MCF7 [17]): 29%; Activity (HeLa [18]): 4%; Activity (HeLa [19]): 33%; diameter of the inhibition zone (DIZ) (Salmonella typhimurium): inactive; diameter of the inhibition zone (DIZ) (Micrococcus luteus): inactive; Activity (HL-60 [20]): 8%; IC50 (HeLa [21]): 35 µM; Activity (MCF7 [22]): 5%; Activity (HT-29 [23]): 0.8%; diameter of the inhibition zone (DIZ) (Candida albicans): inactive; diameter of the inhibition zone (DIZ) (Saccharomyces cerevisiae): inactive; diameter of the inhibition zone (DIZ) (Enterococcus faecalis): inactive; diameter of the inhibition zone (DIZ) (Pseudomonas aeruginosa): inactive; Activity (HL-60 [24]): 25%; IC50 (HT-29 [25]): 11.1 µM
2 | 32 (≈ 60.6 µM) | 10.8 | 5.98 | 64 (≈ 121 µM) | 28.2 | 64 (≈ 121 µM) | CC(=O)O[C@H]1CC[C@]2(C)[C@H]3CC=C4[C@@H]5CC(C)(C)CC[C@]5(C(=O)O)CC[C@@]4(C)[C@]3(C)CC[C@H]2[C@]1(C)/C=N\O | inactive | 17 | inactive | 12 | inactive | 0 | 28 | 8.95 | 12 | inactive | 46 | inactive | 1 | inactive | diameter of the inhibition zone (DIZ) (Proteus vulgaris): inactive; diameter of the inhibition zone (DIZ) (Bacillus subtilis [16]): 13 mm; diameter of the inhibition zone (DIZ) (Candida tropicalis): inactive; Activity (MCF7 [17]): 55%; Activity (HeLa [18]): 0%; Activity (HeLa [19]): 64%; diameter of the inhibition zone (DIZ) (Salmonella typhimurium): inactive; diameter of the inhibition zone (DIZ) (Micrococcus luteus): inactive; Activity (HL-60 [20]): 6%; IC50 (HeLa [21]): 116 µM; Activity (MCF7 [22]): 5%; Activity (HT-29 [23]): 0.6%; diameter of the inhibition zone (DIZ) (Candida albicans): inactive; diameter of the inhibition zone (DIZ) (Saccharomyces cerevisiae): inactive; diameter of the inhibition zone (DIZ) (Enterococcus faecalis): inactive; diameter of the inhibition zone (DIZ) (Pseudomonas aeruginosa): inactive; Activity (HL-60 [24]): 52%; IC50 (HT-29 [25]): 6.71 µM
